What was measured:
Type in all cases: functional, cell-based
MCF7 = test: Cytotoxicity against human MCF7 cells assessed as decrease in cell viability after 48 hrs by MTS assay; details: MCF7, 48 h
In short: (§1)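 Cells kept in RPMI-1640 or DMEM with 10% FBS, 37 °C, 5% CO2. Seeded at 1 × 10^5 cells/mL; adherent lines left 12 h to attach, suspension cells (HL-60) seeded just before dosing. Triplicate wells at various concentrations for 48 h; MTS then 4 h at 37 °C; lysis in 20% SDS/50% DMF; OD 490 nm. IC50 by Reed and Muench method.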

SW480 = test: Cytotoxicity against human SW480 cells assessed as decrease in cell viability after 48 hrs by MTS assay; details: SW480, 48 h; in short: as §1
A549 = test: Cytotoxicity against human A549 cells assessed as decrease in cell viability after 48 hrs by MTS assay; details: A549, 48 h; in short: as §1
HeLa = test: Cytotoxicity against human HeLa cells assessed as decrease in cell viability after 48 hrs by MTS assay; in short: as §1
HL-60 = test: Cytotoxicity against human HL60 cells assessed as decrease in cell viability after 48 hrs by MTS assay; details: HL-60, 48 h; in short: as §1
SMMC-7721 = test: Cytotoxicity against human SMMC7721 cells assessed as decrease in cell viability after 48 hrs by MTS assay; details: SMMC-7721, 48 h; in short: as §1

Structure (SMILES) | IC50 (MCF7) | IC50 (SW480) | IC50 (A549) | IC50 (HeLa) | IC50 (HL-60) | IC50 (SMMC-7721)
C=C1[C@@H]([C@H](C)C[C@@H]2C=C(C)C(=O)O2)CC[C@@]2(C)C3=CC[C@H]4C(C)(C)[C@H](O)CC[C@]4(C)[C@@H]3C[C@@H]12 | 13.6 µM | 25.4 µM | > 40 µM | 18.6 µM | 7.36 µM | > 40 µM
C=C1[C@@H]([C@H](C)C[C@@H](O)/C=C(\C)C(=O)O)CC[C@@]2(C)C3=CC[C@H]4C(C)(C)[C@H](OC(C)=O)CC[C@]4(C)[C@@H]3C[C@@H]12 | > 10 µM | > 10 µM | > 10 µM | > 10 µM | > 10 µM | > 10 µM
C=C1[C@@H]([C@H](C)CC/C=C(/C)C(=O)O)CC[C@@]2(C)C3=CC[C@H]4C(C)(C)C(=O)CC[C@]4(C)[C@@H]3C[C@@H]12 | > 10 µM | > 10 µM | > 10 µM | > 10 µM | > 10 µM | > 10 µM
C/C(=C/CC[C@@H](C)C1=C(CO)[C@@H]2C[C@@H]3C(=CC[C@H]4C(C)(C)C(=O)CC[C@]34C)[C@]2(C)CC1)C(=O)O | > 10 µM | > 10 µM | > 10 µM | > 10 µM | > 10 µM | > 10 µM
CC(=O)O[C@@H]1CC[C@]2(C)[C@@H]3C[C@H]4[C@@](C)(O)[C@@H]([C@H](C)CC/C=C(/C)C(=O)O)CC[C@@]4(C)C3=CC[C@H]2C1(C)C | > 10 µM | > 10 µM | > 10 µM | > 10 µM | > 10 µM | > 10 µM
CC(=O)O[C@@H]1CC[C@]2(C)[C@@H]3C[C@H]4C(CO)=C([C@H](C)CC/C=C(/C)C(=O)O)CC[C@@]4(C)C3=CC[C@H]2C1(C)C | > 10 µM | > 10 µM | > 10 µM | > 10 µM | > 10 µM | > 10 µM
C=C1[C@@H]([C@H](C)CC/C=C(/C)C(=O)O)CC[C@@]2(C)C3=CC[C@H]4C(C)(C)[C@@H](O)CC[C@]4(C)[C@@H]3C[C@@H]12 | > 10 µM | > 10 µM | > 10 µM | > 10 µM | > 10 µM | > 10 µM
C=C1[C@@H]([C@H](C)CC(=O)/C=C(\C)C(=O)O)CC[C@@]2(C)C3=CC[C@H]4C(C)(C)[C@H](OC(C)=O)CC[C@]4(C)[C@@H]3C[C@@H]12 | 4.61 µM | 5.99 µM | 13 µM | 7.77 µM | 3.11 µM | 11.6 µM
C=C1[C@@H]([C@H](C)C[C@H]2C=C(C)C(=O)O2)CC[C@@]2(C)C3=CC[C@H]4C(C)(C)[C@H](O)CC[C@]4(C)[C@@H]3C[C@@H]12 | 15.6 µM | 20.1 µM | 27.1 µM | 12.3 µM | 10.4 µM | 25 µM
CC(=O)O[C@@H]1CC[C@]2(C)[C@@H]3C[C@H]4C(C=O)=C([C@H](C)CC/C=C(/C)C(=O)O)CC[C@@]4(C)C3=CC[C@H]2C1(C)C | > 10 µM | > 10 µM | > 10 µM | > 10 µM | > 10 µM | > 10 µM
C=C1[C@@H]([C@H](C)CC/C=C(/C)C(=O)O)CC[C@@]2(C)C3=CC[C@H]4C(C)(C)[C@H](O)CC[C@]4(C)[C@@H]3C[C@@H]12 | > 10 µM | > 10 µM | > 10 µM | > 10 µM | > 10 µM | > 10 µM
C=C1[C@@H]([C@H](C)CC/C=C(/C)C(=O)O)CC[C@@]2(C)C3=CC(=O)[C@H]4C(C)(C)[C@H](OC(C)=O)CC[C@]4(C)[C@@H]3C[C@@H]12 | > 10 µM | > 10 µM | > 10 µM | > 10 µM | > 10 µM | > 10 µM
CC(=O)O[C@@H]1CC[C@]2(C)[C@@H]3CC4=C(CO)[C@@H]([C@H](C)CC/C=C(/C)C(=O)O)CC[C@@]4(C)C3=CC[C@H]2C1(C)C | > 10 µM | > 10 µM | > 10 µM | > 10 µM | > 10 µM | > 10 µM
C=C1[C@@H]([C@H](C)CC/C=C(/C)C(=O)O)CC[C@]2(C)[C@H]1C[C@H]1[C@@]3(C)CCC(=O)C(C)(C)[C@@H]3C[C@@H]3O[C@@]312 | > 10 µM | > 10 µM | > 10 µM | > 10 µM | > 10 µM | > 10 µM
CC(=O)O[C@H]1C(=O)[C@@]2(C)[C@H]([C@H](OC(=O)c3ccccc3)[C@]3(O)C[C@H](OC(=O)[C@H](O)[C@@H](NC(=O)c4ccccc4)c4ccccc4)C(C)=C1C3(C)C)[C@]1(OC(C)=O)CO[C@@H]1C[C@@H]2O [PACLITAXEL] | < 0.008 µM | < 0.008 µM | < 0.008 µM | < 0.008 µM | < 0.008 µM | < 0.008 µM

Reference: ChEMBL document CHEMBL4000161, “Rearranged 6/6/5/6-Fused Triterpenoid Acids from the Stems of Kadsura coccinea” (J Nat Prod, 2016)
